Assay results as given in ChEMBL document CHEMBL4513216, “Probing the Open Global Health Chemical Diversity Library for Multistage-Active Starting Points for Next-Generation Antimalarials” (ACS Infect Dis, 2020).

Test: Toxicity liver stage against HepG2, at 10uM
Format: cell-based
Parameters: test concentration 10 uM, cell line HepG2-A16-CD81EGFP
Details: human, HepG2-A16-CD81EGFP cells; read-out: INHIBITION
Summary of the method: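 Uninfected HepG2-A16-CD81EGFP cells, 3 × 10^3 per well, 1536-well, plated on prespotted compound at 10 μM final, parasite-free screening media added to match infected plates; puromycin 10 μM positive, DMSO 0.5% negative; run in parallel with 48 h PbLuc assay at 37 °C, 5% CO2; viability by CellTiter-Glo luminescence, normalized to controls.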

SMILES | cytotoxicity at 10 µM
Cn1c(=O)c2cc(C(=O)NCCc3ccccc3)ccc2n(C)c1=O | -13.8%
Cc1noc(C)c1CNCc1nn(-c2ccccc2)c2c1CCC2 | 1.83%
CC(=O)N1CCC(N2CCN3C(=O)N(c4ccccc4)C[C@H]3C2)CC1 | 1.35%
CCN(CC)C(=O)CC[C@@H]1CNC(=O)[C@@H]2C[C@H](NC(=O)C3CC3)CN12 | 5.76%
Cc1nnc(C2CCN(C(=O)c3ccc(-n4cccc4)cc3)CC2)s1 | 6.4%
O=C1COc2ccc(Br)cc2CN1CC1CC1 | -3.46%
Cc1noc(C2CCC3(CCN(C(=O)c4ccn(C)n4)CC3)O2)n1 (stereo unspecified) | 7.57%
Cn1cc(CN2CCC(F)(F)C3(CCN(c4cccc(F)c4)C3)C2)cn1 (stereo unspecified) | 45.9%
O=C(NCc1ccco1)[C@@H]1C[C@H]2OCC[C@H]2N(c2ncc(F)cn2)C1 | -0.113%
CC1(C)CC(=O)c2cnc3nc(N4CCCC4)[nH]c(=O)c3c2C1 | -2%
Cn1cnnc1S(=O)(=O)C1CCN(S(=O)(=O)c2c(Cl)cccc2Cl)CC1 | -14.2%
CC(C)NC(=O)c1sccc1N(C)S(=O)(=O)c1ccc(Cl)cc1 | 9.22%
O=C1CC2(CCN(S(=O)(=O)c3cccs3)C2)CN1c1ccccc1 (stereo unspecified) | 5.08%
Cc1nc(CN2C(=O)C[C@@H]3[C@@H]2CCN3C(=O)C2CCOCC2)cs1 | -10.8%
C[C@H]1C[C@@H]2CCN(C(=O)c3ccncn3)C[C@H]2O1 | -18.4%
COCC(=O)NCCn1nc(-c2cc(C)oc2C)ccc1=O | -1.74%
O=C(NC[C@]1(O)CCN(Cc2ccsc2)C[C@H]1O)c1c[nH]cn1 | 0.514%
Cc1noc(C)c1C(=O)N[C@@H]1CC[C@@H](Oc2ccccc2)[C@@H]1O | 0.395%
CS(=O)(=O)N1CCCCC1c1ccc(Nc2cnccn2)nc1 (stereo unspecified) | 6.39%
Cn1ccnc1CNC(=O)CCc1cccc(F)c1 | 0.293%
CN(C)c1ncc(I)c(C2CCCCN2C)n1 (stereo unspecified) | 1.74%
O=C(NCc1ccc2c(c1)OCO2)[C@@H]1C=CCN1c1ncccn1 | 0.146%
Cc1cc(C)nc(Nc2ccc(C3CCCCN3)cn2)n1 (stereo unspecified) | 11.7%

SMILES | cytotoxicity at 10 µM
CC(=O)N[C@@H]1CN(S(=O)(=O)c2ccc(Cl)cc2)C[C@H]1O | 7.03%
NC(=O)C1(Cc2ccc(-c3ccccc3)cc2)CCCNC1 (stereo unspecified) | 0.772%
CCNC(=O)C1(Cc2ccc(-c3ccccc3)cc2)CCCNC1 (stereo unspecified) | -3.73%
COCCS(=O)(=O)Nc1cc(Cl)ccn1 | 2.62%
CC(NC1(CNS(C)(=O)=O)CCOCC1)c1ccccc1 (stereo unspecified) | 6.72%
CNC(=O)C(CC(C)C)NC(=O)c1cccc(-c2n[nH]c(C)n2)c1 (stereo unspecified) | 9.04%
COc1ccc(Br)cc1CC(=O)Nc1cc(C)n[nH]1 | -0.405%
Cc1ccc(S(=O)(=O)N2CC(C)Oc3ncccc32)c(C)c1 (stereo unspecified) | 5.35%
O=C(Nc1cccnc1-n1cncn1)C1CCC1 | -4.32%
CN(C(=O)NCC1(CN2CCOCC2)CCCCC1)C1CC1 | -1.91%
Cn1cc(-c2nc(CN3CCOC(Cn4cccn4)C3)cs2)cn1 (stereo unspecified) | -4.04%
Cc1nc(C2(NCC(=O)NC(=O)NCC(F)(F)F)CCCCC2)no1 | 18.4%
COc1c(C2CCCN2C(=O)c2cnn(C)c2C2CC2)c(C)nn1C (stereo unspecified) | -2.43%
Cc1ccccc1S(=O)(=O)CCOC(C)C | 0.456%
Cn1cc(CNc2ccc(F)c(N3CCCS3(=O)=O)c2)cn1 | -12.8%
CN(CCN1CCOCC1)C(=O)C1(c2ccc(F)cc2F)CCC1 | -6.68%
Cc1ccc(OC(C)CNC(=O)c2c[nH]nn2)cc1 (stereo unspecified) | -0.0422%
FC(F)(F)c1ccnc(N2CCCN(C3CCOCC3)CC2)c1 | -7.49%
CCN(C(=O)CN1CCCC1c1ccc(OC)cc1)c1ccccc1C (stereo unspecified) | 0.623%
CC(=O)N1CCc2ccc(S(=O)(=O)N3CCCCC3C)cc21 (stereo unspecified) | -10.3%
NS(=O)(=O)CCNC(=O)c1cc2cccc(F)c2o1 | 2.46%
COc1ccccc1CC(C)(C)NC(=O)CN(C)C(C)C | 3.04%
CC(C)(C)CC(=O)NCC(=O)NCC(O)c1ccc2ccccc2c1 (stereo unspecified) | 9.73%

SMILES | cytotoxicity at 10 µM
CN(C(=O)Nc1ccccn1)C1CCCN(c2ccccc2)C1=O (stereo unspecified) | -6.63%
Cc1cc(C)nc(NC2CCOC3(CCCC3)C2)n1 (stereo unspecified) | 7.93%
CCN(C(=O)CN(CC(N)=O)C(C)C)C1=CCCC1 | 14.1%
COCCCN1CCCN(C(C)C(=O)Nc2ccnn2C(C)C)CC1 (stereo unspecified) | -8.8%
CC(NCC1=Cc2cc(Cl)ccc2OC1)c1nnc2n1CCCC2 (stereo unspecified) | -11.4%
Cc1nn(C)c(N(C)C)c1CNCC(O)COc1ccc(F)cc1 (stereo unspecified) | 0.769%
CCOCCN1CCN(Cc2nnc(C3CC3)o2)CC1CC (stereo unspecified) | -5.67%
CC(C)C1CN(C(=O)c2ccc(C(N)=O)cc2)CCS1 (stereo unspecified) | -4.03%
Cn1cc(CCNC(=O)NC2CCS(=O)(=O)C2)cn1 (stereo unspecified) | -12.9%
COc1ccc(C2CCCN2C(=O)NCCNc2ncccn2)cc1 (stereo unspecified) | -8.18%
Cc1ccc(C(=O)O)cc1S(=O)(=O)Nc1nn(-c2ccccc2)cc1C | -8.84%
Cc1nn(C)c(C)c1C1CCCN1C(=O)c1ccc(Cl)o1 (stereo unspecified) | -5.15%
FC(F)(F)CCc1ccnc(N2CCN(Cc3ccncc3)CC2)n1 | -21.2%
Cc1nc(N(C)C)ncc1C(=O)NCCc1csc(-c2ccncc2)n1 | 1.39%
CCC(=O)Nc1cccc(OCC(=O)N(C)Cc2cc(COC)[nH]n2)c1 | 1.79%
O=C(NC1CCCN(CCc2ccccc2)C1)c1cnccn1 (stereo unspecified) | 7.95%
COc1cccc2c1OCC(C(=O)N1CCSCC1)C2 (stereo unspecified) | 1.88%
CC1c2cccn2CCN1C(=O)CCc1nc(-c2ccccc2)no1 (stereo unspecified) | 0.45%
O=S(=O)(NC1CCCN(c2ncccn2)C1)N1CCCCCC1 (stereo unspecified) | 12.7%
C[C@@H]1CN(C(=O)c2ccc(=O)[nH]c2)CC[C@@]1(O)C1CCOCC1 | -1.59%
Fc1cccc(C2(CNC3CCSC3)CCOCC2)c1 (stereo unspecified) | -1.86%
O=c1cc(C2CCNCC2)nc(CCc2ccccn2)[nH]1 | -0.226%
CCn1c(C2CCN(C(=O)CCc3cc(Cl)no3)CC2)nn(C)c1=O | -7.09%

SMILES | cytotoxicity at 10 µM
CSc1ccccc1C(C(=O)O)N(C)CC1CCOCC1 (stereo unspecified) | 4.93%
O=C(NCc1cc2n(n1)CCCNC2)c1cn2cc(Cl)ccc2n1 | -10.1%
CN(C)C(=O)N1CCN(Cc2nc3ccccc3[nH]2)[C@H]2CS(=O)(=O)C[C@H]21 | -150%
Cc1cc(C[C@@H]2COC[C@@H]2NC(=O)Cn2c(=O)oc3ccccc32)on1 | -14%
CN(Cc1ccc(F)cc1)[C@@H]1CN(C(=O)c2cccs2)C[C@H]1O | 3.92%
Cc1ccc(F)cc1S(=O)(=O)Nc1ccc2c(C(=O)O)c[nH]c2c1 | -3.53%
CN(Cc1ccco1)C(=O)CN1CCOC(Cn2cncn2)C1 (stereo unspecified) | -7.36%
CCc1c(C(=O)N2CCN(c3cnccn3)CC2)cnn1C(C)(C)C | -13%
O=C(c1cc(C2CC2)[nH]n1)N1CCN(Cc2ccncc2)CC1 | -10.9%
CC1COCCN1Cc1nc(-c2ccc(F)cc2)no1 (stereo unspecified) | -9.4%
CC(C)c1cnc(CN2CCCC(c3cc(C(N)=O)[nH]n3)C2)o1 (stereo unspecified) | -13.5%
CCC1c2ccsc2CCN1C(=O)NCCc1ccccn1 (stereo unspecified) | -12.4%
CCC1c2ccsc2CCN1C(=O)NCc1ccc(C)nc1 (stereo unspecified) | -3.75%
Cc1nc(C)c(CC(=O)Nc2nnc(C3CC3)s2)c(=O)[nH]1 | -11.2%
Fc1ccc(-c2nc(CN3CCCCC3Cn3cncn3)co2)cc1 (stereo unspecified) | -8.18%
CCc1nc(CN2CCOC(Cn3nc(C)cc3C)C2)no1 (stereo unspecified) | 4.36%
O=C(CCc1ccc2c(c1)OCO2)N1CCCCC1Cn1cccn1 (stereo unspecified) | -17.2%
Cc1cnn(CC2CCCCN2C(=O)c2cccc(C(N)=O)c2)c1 (stereo unspecified) | -0.775%
Cc1cnn(CC2CCCCN2C(=O)c2ccc(CN(C)C)cc2)c1 (stereo unspecified) | -11.4%
Cc1cn2c(n1)CCC(NC(=O)c1cncnc1C)C2 (stereo unspecified) | -3.56%
CCc1nc(C2CCCN2Cc2nnc(CC)o2)no1 (stereo unspecified) | -5.36%
O=C(CN1CCN(c2ccc3nncn3n2)CC1)NC1CCCC1 | -33.9%
CCn1cnnc1CNC(=O)N1CCN(c2cccs2)CC1 | -2.07%

SMILES | cytotoxicity at 10 µM
COc1ccc(CC(=O)N2CCc3nnc(N(C)C)cc3C2)cc1F | -9.5%
CCOCC(O)CN1CCN(C(=O)c2ccccc2Cl)CC1 (stereo unspecified) | -1.96%
Cc1cc(C2CCCN(CCc3ccccn3)C2)n[nH]1 (stereo unspecified) | -10.4%
O=C(c1ccn(-c2cccc(Cl)c2)n1)N1CCN(C2CC2)CC1 | -7.03%
Cc1cc(C(=O)NCc2ccc(N3CCCC(C(N)=O)C3)cc2)no1 (stereo unspecified) | -3.37%
CC(Cc1ccco1)NC(=O)Nc1cnn(CC(N)=O)c1 (stereo unspecified) | 7.82%
O=C(NCCn1ccnc1)NCC(c1ccco1)N1CCCCC1 (stereo unspecified) | 3.44%
CC(C)n1c(=O)c2ccccc2n(CCN(C)C)c1=O | 0.616%
CN(C)CCCN(Cc1ccco1)Cc1ccnn1C1CCCCO1 (stereo unspecified) | -2.52%
CCN(CC)CC1CN(CCc2ccccc2)Cc2nccn2C1 (stereo unspecified) | -9.61%
OC(CN1CCN(Cc2ccc(F)cc2)CC1)C1CC1 (stereo unspecified) | -23.4%
CNC(C(=O)OC)c1cc(F)ccc1F (stereo unspecified) | -1.07%
CN(C)CC(=O)N1CC2(CCN(C(=O)Nc3ccccc3)C2)C1 | 4.17%
CN(C)C(=O)CO[C@H]1CN(Cc2ccsc2)[C@@H]2COC[C@H]12 | 8.44%
O=C(CN1CCC[C@@H]1C(=O)O)NCCOc1cccc(C(F)(F)F)c1 | -1.7%
NCC1CCCCN1C(=O)Cc1cccc(Br)c1 (stereo unspecified) | 0.907%
NCC1CCCCN1C(=O)Cc1ccc(F)c(F)c1 (stereo unspecified) | -1.5%
O=C(c1cnccn1)N1CCOCC2(CCN(C3CCOCC3)C2)C1 (stereo unspecified) | -7.94%
Cc1cc(CN2CCO[C@H]3[C@H](OCc4csc(C)n4)CC[C@@H]32)no1 | 5.86%
